{"source": "ChEMBL document CHEMBL4610084", "about": "“Antibacterial and ATP Synthesis Modulating Compounds from Salvia tingitana” (2020)", "key": {"Enterococcus faecalis [1]": {"test_system": "Enterococcus faecalis", "test": "Antibacterial activity against Enterococcus faecalis MB76 after 24 hrs by microdilution assay", "format": "functional", "settings": "MB76, 24 h", "how_it_was_run": "(§1)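 Broth microdilution MIC, run as in an earlier cited report. Strains are clinical isolates identified by standard methods and MALDI-TOF; E. faecalis MB19 and MB51 are Ligurian seawater isolates. Highest concentration tested was 128 μg/mL. MICs are given in μg/mL and μM, with oxacillin and vancomycin as reference antibiotics.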"}, "[2]": {"test_system": "Staphylococcus epidermidis", "test": "Antibacterial activity against Methicillin-resistant Staphylococcus epidermidis MB165 after 24 hrs by microdilution assay", "format": "functional", "settings": "MB165, 24 h", "how_it_was_run": "as §1"}, "Staphylococcus aureus [3]": {"test_system": "Staphylococcus aureus", "test": "Antibacterial activity against Methicillin-resistant Staphylococcus aureus MB18 after 24 hrs by microdilution assay", "format": "functional", "settings": "MB18, 24 h", "how_it_was_run": "as §1"}, "Enterococcus faecalis [4]": {"test_system": "Enterococcus faecalis", "test": "Antibacterial activity against Vancomycin resistant Enterococcus faecalis MB19 after 24 hrs by microdilution assay", "format": "functional", "settings": "MB19, 24 h", "how_it_was_run": "as §1"}, "Enterococcus gallinarum": {"test_system": "Enterococcus gallinarum", "test": "Antibacterial activity against Vancomycin resistant Enterococcus gallinarum MB111 after 24 hrs by microdilution assay", "format": "functional", "settings": "MB111, 24 h", "how_it_was_run": "as §1"}, "Enterococcus faecalis [5]": {"test_system": "Enterococcus faecalis", "test": "Bacteriostatic activity against Enterococcus faecalis MB1 assessed as ratio of reduction in bacterial growth at 4 times MIC by time kill assay", "format": "functional", "how_it_was_run": "(§2)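 Time-kill curves: viable cell counts of susceptible strains recorded with or without compound at 4 × MIC.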"}, "[6]": {"test_system": "Staphylococcus lugdunensis", "test": "Antibacterial activity against Staphylococcus lugdunensis MB96 after 24 hrs by microdilution assay", "format": "functional", "settings": "MB96, 24 h", "how_it_was_run": "(§3)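 Broth microdilution MIC against clinical or seawater-isolated strains (identified by standard procedures and MALDI-TOF), with compound solutions and testing as in earlier work. MIC reported in μg/mL and μM.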"}, "Staphylococcus capitis": {"test_system": "Staphylococcus capitis", "test": "Antibacterial activity against Methicillin-resistant Staphylococcus capitis MB71 after 24 hrs by microdilution assay", "format": "functional", "settings": "MB71, 24 h", "how_it_was_run": "as §1"}, "[7]": {"test_system": "Enterococcus casseliflavus", "test": "Antibacterial activity against Vancomycin resistant Enterococcus casseliflavus MB159 after 24 hrs by microdilution assay", "format": "functional", "settings": "MB159, 24 h", "how_it_was_run": "as §1"}, "Staphylococcus simulans": {"test_system": "Staphylococcus simulans", "test": "Antibacterial activity against Staphylococcus simulans MB94 after 24 hrs by microdilution assay", "format": "functional", "settings": "MB94, 24 h", "how_it_was_run": "as §3"}, "[8]": {"test_system": "Staphylococcus haemolyticus", "test": "Antibacterial activity against Methicillin-resistant Staphylococcus haemolyticus MB115 after 24 hrs by microdilution assay", "format": "functional", "settings": "MB115, 24 h", "how_it_was_run": "as §1"}, "Enterococcus faecalis [9]": {"test_system": "Enterococcus faecalis", "test": "Antibacterial activity against Vancomycin resistant Enterococcus faecalis MB1 after 24 hrs by microdilution assay", "format": "functional", "settings": "MB1, 24 h", "how_it_was_run": "as §1"}, "[10]": {"test_system": "Staphylococcus epidermidis", "test": "Bacteriostatic activity against Staphylococcus epidermidis MB165 assessed as ratio of reduction in bacterial growth at 4 times MIC by time kill assay", "format": "functional", "how_it_was_run": "as §2"}, "Staphylococcus aureus [11]": {"test_system": "Staphylococcus aureus", "test": "Bacteriostatic activity against Methicillin-resistant Staphylococcus aureus MB18 assessed as ratio of reduction in bacterial growth at 4 times MIC by time kill assay", "format": "functional"}, "Enterococcus faecium [12]": {"test_system": "Enterococcus faecium", "test": "Antibacterial activity against Enterococcus faecium MB3 after 24 hrs by microdilution assay", "format": "functional", "settings": "MB3, 24 h", "how_it_was_run": "as §3"}, "Enterococcus faecium [13]": {"test_system": "Enterococcus faecium", "test": "Antibacterial activity against Enterococcus faecium MB2 after 24 hrs by microdilution assay", "format": "functional", "settings": "MB2, 24 h", "how_it_was_run": "as §3"}, "Enterococcus faecalis [14]": {"test_system": "Enterococcus faecalis", "test": "Antibacterial activity against Vancomycin resistant Enterococcus faecalis MB51 after 24 hrs by microdilution assay", "format": "functional", "settings": "MB51, 24 h", "how_it_was_run": "as §1"}, "[15]": {"test_system": "Staphylococcus saprophyticus", "test": "Antibacterial activity against Staphylococcus saprophyticus MB41 after 24 hrs by microdilution assay", "format": "functional", "settings": "MB41, 24 h", "how_it_was_run": "as §3"}, "[16]": {"test_system": "Staphylococcus epidermidis", "test": "Antibacterial activity against Methicillin-resistant Staphylococcus epidermidis MB169 after 24 hrs by microdilution assay", "format": "functional", "settings": "MB169, 24 h", "how_it_was_run": "as §1"}, "Staphylococcus hominis": {"test_system": "Staphylococcus hominis", "test": "Antibacterial activity against Methicillin-resistant Staphylococcus hominis MB124 after 24 hrs by microdilution assay", "format": "functional", "settings": "MB124, 24 h", "how_it_was_run": "as §1"}, "Enterococcus faecium [17]": {"test_system": "Enterococcus faecium", "test": "Antibacterial activity against Enterococcus faecium MB152 after 24 hrs by microdilution assay", "format": "functional", "settings": "MB152, 24 h", "how_it_was_run": "as §3"}, "Staphylococcus warneri": {"test_system": "Staphylococcus warneri", "test": "Antibacterial activity against Methicillin-resistant Staphylococcus warneri MB74 after 24 hrs by microdilution assay", "format": "functional", "settings": "MB74, 24 h", "how_it_was_run": "as §1"}, "Bos taurus": {"species_on_record": "Bos taurus", "test": "Modulation of ATP synthase in bovine rod outer segments assessed as inhibition of ATP production at 80 ug/ml in presence of Ap5A adenylate kinase inhibitor by luciferin/luciferase chemiluminescent method relative to control", "how_it_was_run": "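Bovine rod OS (5 μg) preincubated 5 min at 37 °C in Tris/HCl pH 7.4 with KCl, EGTA, MgCl2, 0.6 mM ouabain, 0.25 mM Ap5A, 5 mM KH2PO4, 20 mM succinate, 0.35 mM NADH and ampicillin. Synthesis started with 0.1 mM ADP and stopped with perchloric acid. ATP read by luciferin/luciferase luminescence. Samples at 80 μg/mL; 30 μM resveratrol as positive control. Triplicates, ANOVA/Bonferroni.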"}, "Enterococcus faecium [18]": {"test_system": "Enterococcus faecium", "test": "Bacteriostatic activity against Enterococcus faecium MB152 assessed as ratio of reduction in bacterial growth by measuring order of magnitude at 4 times MIC by time kill assay", "format": "functional", "how_it_was_run": "as §2"}, "Enterococcus avium": {"test_system": "Enterococcus avium", "test": "Antibacterial activity against Enterococcus avium MB119 after 24 hrs by microdilution assay", "format": "functional", "settings": "MB119, 24 h", "how_it_was_run": "as §3"}, "Staphylococcus aureus [19]": {"test_system": "Staphylococcus aureus", "test": "Antibacterial activity against Methicillin-resistant Staphylococcus aureus MB188 after 24 hrs by microdilution assay", "format": "functional", "settings": "MB188, 24 h", "how_it_was_run": "as §1"}, "Enterococcus durans": {"test_system": "Enterococcus durans", "test": "Antibacterial activity against Enterococcus durans MB113 after 24 hrs by microdilution assay", "format": "functional", "settings": "MB113, 24 h", "how_it_was_run": "as §3"}}}
{"smiles": "C=C[C@@](C)(O)CC[C@@H]1[C@@]2(C)CCCC(C)(C)[C@@H]2CC[C@@]1(C)O", "values": [{"measurement": "MIC", "setting": "Enterococcus faecalis [1]", "value": 207, "unit": "µM"}, {"measurement": "MIC", "setting": "[2]", "value": 207, "unit": "µM"}, {"measurement": "MIC", "setting": "Staphylococcus aureus [3]", "value": 104, "unit": "µM"}, {"measurement": "MIC", "setting": "Enterococcus faecalis [4]", "value": 104, "unit": "µM"}, {"measurement": "MIC", "setting": "Enterococcus gallinarum", "value": 207, "unit": "µM"}, {"measurement": "Ratio", "setting": "Enterococcus faecalis [5]", "value": "1 - 2"}, {"measurement": "MIC", "setting": "[6]", "value": 104, "unit": "µM"}, {"measurement": "MIC", "setting": "Staphylococcus capitis", "value": 104, "unit": "µM"}, {"measurement": "MIC", "setting": "[7]", "value": 207, "unit": "µM"}, {"measurement": "MIC", "setting": "Staphylococcus simulans", "value": 207, "unit": "µM"}, {"measurement": "MIC", "setting": "[8]", "value": 207, "unit": "µM"}, {"measurement": "MIC", "setting": "Enterococcus faecalis [9]", "value": 104, "unit": "µM"}, {"measurement": "Ratio", "setting": "[10]", "value": "1 - 2"}, {"measurement": "Ratio", "setting": "Staphylococcus aureus [11]", "value": "1 - 2"}, {"measurement": "MIC", "setting": "Enterococcus faecium [12]", "value": 104, "unit": "µM"}, {"measurement": "MIC", "setting": "Enterococcus faecium [13]", "value": 104, "unit": "µM"}, {"measurement": "MIC", "setting": "Enterococcus faecalis [14]", "value": 207, "unit": "µM"}, {"measurement": "MIC", "setting": "[15]", "value": 104, "unit": "µM"}, {"measurement": "MIC", "setting": "[16]", "value": 207, "unit": "µM"}, {"measurement": "MIC", "setting": "Staphylococcus hominis", "value": 104, "unit": "µM"}, {"measurement": "MIC", "setting": "Enterococcus faecium [17]", "value": 207, "unit": "µM"}, {"measurement": "MIC", "setting": "Staphylococcus warneri", "value": 104, "unit": "µM"}, {"measurement": "inhibition", "setting": "Bos taurus", "value": 70, "unit": "%"}, {"measurement": "Ratio", "setting": "Enterococcus faecium [18]", "value": "1 - 2"}, {"measurement": "MIC", "setting": "Enterococcus avium", "value": 207, "unit": "µM"}, {"measurement": "MIC", "setting": "Staphylococcus aureus [19]", "value": 104, "unit": "µM"}, {"measurement": "MIC", "setting": "Enterococcus durans", "value": 104, "unit": "µM"}]}
